Source: PubChem (several laboratories)
Rows were chosen to be rich in hits. Some 10% of all compounds tested hit in one or more screens of this group.
PMI act – phosphomannose isomerase (human) activation. P34949. purified human PMI, coupled resazurin fluorescence, 20 min; stronger effect = higher value; 1 = vehicle control, 0 substrate-free wells. activation factor at 20 µM. hit rate 0.005% among 190,000;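 active means activation factor of 2 or more at 20 µM, relative to plate controls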
Target sequence (P34949 whole entry, looked up): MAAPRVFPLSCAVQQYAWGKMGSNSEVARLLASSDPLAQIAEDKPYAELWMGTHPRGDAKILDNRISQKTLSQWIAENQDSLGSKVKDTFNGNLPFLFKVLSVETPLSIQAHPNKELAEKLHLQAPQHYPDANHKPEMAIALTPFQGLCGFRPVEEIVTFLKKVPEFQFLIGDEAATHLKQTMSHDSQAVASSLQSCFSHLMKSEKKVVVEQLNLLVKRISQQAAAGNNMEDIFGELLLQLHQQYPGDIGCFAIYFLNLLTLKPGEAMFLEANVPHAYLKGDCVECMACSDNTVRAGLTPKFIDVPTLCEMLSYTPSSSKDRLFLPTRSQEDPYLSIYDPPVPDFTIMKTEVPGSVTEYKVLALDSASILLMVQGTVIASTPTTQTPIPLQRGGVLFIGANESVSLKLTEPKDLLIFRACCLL
PMI act satM6P – activators of human phosphomannose isomerase at near-saturating mannose 6-phosphate; P34949; coupled PMI enzyme assay, resazurin fluorescence, 20 min; stronger effect = higher value; 1 = untreated enzyme, 0 = substrate-free blank; activation factor at 20 µM; hit rate 0.34% among 190,000;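 active means activation factor of 2 or more at 20 µM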
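Test system: human phosphomannose isomerase with PGI, G6PDH, diaphorase coupling enzymes / Doses: 20 µM compound, 1% DMSO / Times: enzyme reaction with compound 20 min at room temperature / Measured by: Diaphorase-driven resazurin-to-resorufin fluorescence, excitation 544, emission 590 nm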
Diaphorase act – diaphorase activation or chemical reduction counter-screen. hit rate 0.005% among 190,000. Diaphorase/resazurin coupled assay, resorufin fluorescence, 16 min; stronger effect = higher value; 1 = vehicle wells, 0 = NADH-free wells. AID 1229. activation factor at 20 µM;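 active means diaphorase activity raised at least twofold by the compound at 20 µM; inactive means activation factor below 2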
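Material: purified diaphorase enzyme from Clostridium kluyveri / Medium: HEPES pH 7.4 buffer with MgCl2 and Tween 20 / Schedule: enzyme reaction of 16 min at room temperature / Measured by: resorufin fluorescence, excitation 544 nm, emission 590 nm / Evaluation: rise in resorufin formation, marking diaphorase activation or chemical reduction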
L major viab – Leishmania major promastigote growth inhibition; Leishmania major promastigotes, resazurin fluorescence viability; inhibition, % at 10 µM; hit rate 9% among 200,000; in the data active means inhibition above about 50%;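 further: promastigotes grown with compound for 44 hours at 28 °C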
WT yeast gro inh – growth inhibition of WT yeast, mitochondrial fusion screen; mitochondrial fusion phenotypic screen, WT strain; inhibition, % at 10 µM; hit rate 2.1% among 190,000; AID 1362; in the data active means inhibition above about 58%; tested in S. cerevisiae
Large screens that a line does not name were inactive.

O=C1c2cccc(OCC(=O)N3N=C(c4cccs4)CC3c3ccc(F)cc3)c2CCN1Cc1cccnc1 (centres undefined)	L major viab 85
Nn1c(SCC(=O)NC2CCCc3ccccc32)nnc1-c1ccc(Cl)cc1Cl (centres undefined)	none
Cc1cc(O)c(/C=N/Nc2ccc(F)cc2)c(=O)o1	PMI act satM6P 2.3, L major viab 70
CC(C)c1cc(C(N)=O)c(NC(=O)c2cccc(COc3ccc(Cl)cc3)c2)s1	L major viab 96, WT yeast gro inh 65
COc1ccc(COC(=O)Nc2cc3c(C(F)(F)F)nn(C)c3s2)cc1	none
COc1ccc(C2Nc3ccccc3C(=O)N2NS(=O)(=O)c2ccccc2)cc1OC (centres undefined)	none
CCOC(=O)CN1C(=O)S/C(=C/c2ccc3c(c2)n(C)c(=O)n3C)C1=O	L major viab 69
Cc1ccccc1CN1CCc2c(OCC(=O)N3CCCc4ccccc43)cccc2C1=O	L major viab 96, WT yeast gro inh 62
CC1(C)Nc2ccccc2N(Cc2ccc([N+](=O)[O-])cc2)C1=O	none
CCN1CCCC1CNc1ncnc2c1[nH]c1ccc(Cl)cc12 (centres undefined)	L major viab 96
CCCN1CCN(C(=S)Nc2ccc(SC(F)F)cc2)CC1	L major viab 90
Cc1ccccc1NC(=O)/C=C1\SC(=O)NC1=O	none
CCOC(=O)CCc1c(C)nc(-n2[nH]c(C)c(CCO)c2=O)[nH]c1=O	none
O=C(CCS(=O)(=O)Cc1ccc(Cl)cc1)NCCc1ccccc1	none
COc1ccc(N(CCCN2C(=O)c3cccc4cccc(c34)C2=O)C(=O)c2ccncc2)cc1	L major viab 69
CCN(CC)S(=O)(=O)c1ccc(Nc2nc3ccccc3n3nnnc23)cc1	L major viab 67.4
CCC(C)(C)n1nnnc1C(c1ccc(C)cc1)N1CCCC1 (centres undefined)	L major viab 65
CSCC[C@H](NC(=O)CCNC(C)=O)c1nc2ccccc2[nH]1	none (no result: WT yeast gro inh)
CCOc1ccc(CN2CCN(CC(O)Cn3c4ccccc4c4ccccc43)CC2)cc1 (centres undefined)	L major viab 96
O=C(COC(=O)C1CCN(S(=O)(=O)c2ccccc2C(F)(F)F)CC1)NCc1ccc(F)cc1	none
COc1ccc(C(=O)N2CCOCC2)cc1S(=O)(=O)N1CCCc2ccccc21	none
Clc1ccc(OCCCN2CCCCC2)c(Br)c1	L major viab 99
O=C(O)c1cccc(N/N=C/C2=C(Cl)c3cc(Cl)ccc3SC2)c1	PMI act satM6P 2.5, WT yeast gro inh 94
CC(C)CC(C(=O)NC1CCCC1)N(Cc1ccc2c(c1)OCO2)C(=O)c1snc(C(N)=O)c1N (centres undefined)	none
COc1cccc(NC(=O)C(Sc2nnc(-c3ccncc3)n2-c2ccc(Cl)cc2)c2ccccc2)c1 (centres undefined)	L major viab 52.8
CCOc1ccc(C(=O)NCC(=O)N2CCc3ccccc3C2)cc1OCC	none
Cc1oc(-c2ccc(Cl)cc2)nc1CS(=O)CC(=O)NCCCN(C)C1CCCCC1 (centres undefined)	L major viab 100
Cc1ccc(O)c(-c2cc(-c3ccccc3[N+](=O)[O-])[nH]n2)c1	L major viab 56.6
CC1(C)C(N(O)C(=O)Nc2ccc(Cl)cc2)N(c2ccc(Cl)cc2)C(=O)N1CC(=O)NN (centres undefined)	L major viab 100
COc1cccc(-c2nc(N3CCCCC3C)c3ccccc3n2)c1O (centres undefined)	WT yeast gro inh 63.5
CCCCN(CCCC)S(=O)(=O)c1ccc(OC)c2ncccc12	L major viab 74.6
CC1=NN(c2nc(-c3ccc(C)cc3)cs2)C(=O)C1N=Nc1cccc(O)c1 (centres undefined)	none
O=[N+]([O-])c1ccccc1OCCCN1CCOCC1	none
c1ccc2c(c1)ncn2CCn1cnc2ccccc21	none
OCC1CCCN(C2CCN(Cc3nc(Cc4cccc(C(F)(F)F)c4)no3)CC2)C1 (centres undefined)	L major viab 89
CC1C(=O)CC(c2ccccc2)N(C)C1c1ccccc1 (centres undefined)	none
O=C(O)c1ccc(N2CC3CC(C2)c2cccc(=O)n2C3)c(NS(=O)(=O)c2cccc(C(F)(F)F)c2)c1 (centres undefined)	none
C=C(C)COc1ccc(-c2nc(N)nc(C)c2Oc2ccccc2OC)c(O)c1	WT yeast gro inh 73.1
Cc1coc2c1C(=O)C(=O)c1c-2ccc2c1CCCC2(C)C	L major viab 98.2, WT yeast gro inh 73.3
CC(C)CNC(=S)NC1CC2CCC(C1)N2Cc1ccccc1 (centres undefined)	L major viab 88
CCOC(=O)c1c(NC(=O)C2CCCN(S(=O)(=O)c3ccccc3)C2)sc2c1CCCC2 (centres undefined)	L major viab 81
O=C(NCCCN1CCOCC1)c1cc2c(s1)CCCC2	L major viab 91
Cc1ccc(CN2CCN(CCCn3cccn3)CC2CCO)cc1 (centres undefined)	none
CC(c1nccs1)N(C)C(=O)CCc1nnc(Cc2c[nH]c3ccccc23)o1 (centres undefined)	none
O=C(Nc1ccccc1)c1ccccc1C(=O)N1CCCCC1	none
COc1ccccc1C1CC(c2ccco2)=NN1S(C)(=O)=O (centres undefined)	none
Cc1ccccc1NC(=O)COC(=O)CCc1ccccc1	none
Cc1ccc(N2NC(C)(c3cccs3)NC2=S)cc1 (centres undefined)	PMI act satM6P 2.7, L major viab 89
Cc1cc(C=C2C(=O)c3ccccc3C2=O)c(C)n1-c1ccccc1	none
C/C(=N\NC(=O)C1CC1)c1ccccc1O	none
CCC(C)NCCOCCOc1ccc(Cl)c(C)c1C (centres undefined)	L major viab 97.9
C=CCn1c(=O)c2c3c(sc2n2c(Nc4ccccc4)nnc12)CCCC3	L major viab 52
Cn1c(SCC(=O)NNC(=O)Cc2ccccc2)nnc1-c1ccc(Cl)cc1	none
O=C(Nc1ccc(OC(F)(F)F)cc1)Nc1cccc([N+](=O)[O-])c1	L major viab 100, WT yeast gro inh 80
CC(C)Cn1c(/C=C/c2ccccc2)nc2ccccc21	none
Cc1ccccc1OCC(=O)NCC(=O)N/N=C/c1ccc(Br)o1	none
CNc1c([N+](=O)[O-])cnn1-c1cccc(Cl)n1	none
O=C(c1cccc2ccccc12)C1CCCN(C(=O)c2ccc(N3CCOCC3)cc2)C1 (centres undefined)	none
O=C(Nc1ccccc1)c1cccc(S(=O)(=O)NCc2ccco2)c1	none
O=C1Nc2ccc(F)cc2C12Nc1ccccc1-c1nnc(SCc3ccccc3F)nc1O2 (centres undefined)	none
Cc1cccc(C)c1NC1=NCCCCC1	none
Cc1ccccc1CN1CCN(CC2CC3C=CC2C3)CC1 (centres undefined)	L major viab 87
COc1ccc2nc(C)cc(Nc3ccccc3O)c2c1	L major viab 59
CCOC(=O)c1ccc(NC(=S)NN2CCOCC2)cc1	L major viab 53.2
Cc1ccc(C(=O)O/N=C(\N)c2nonc2N)cc1	none
